Measured values published in ChEMBL document CHEMBL1139386, “Discovery of novel CB2 receptor ligands by a pharmacophore-based virtual screening workflow” (J Med Chem, 2009).
pEC50, pKi: −log10 of the molar value.

How the values were obtained:
[1] = species: Homo sapiens; assay: Selectivity ratio of Ki for human CB1 receptor to Ki for human CB2 receptor
Method in brief: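 Ki ratio from radioligand displacement on membranes overexpressing human CB1 (7.16 µg, 0.39 nM radioligand) or CB2 (3.8 µg, 0.11 nM radioligand). Incubation 90 min at 30 °C in Tris/EGTA/MgCl2/BSA buffer, pH 7.4, then GF/C filtration and scintillation counting; nonspecific binding with 10 µM reference ligand. IC50 from Hill plots; three independent experiments in triplicate.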

[2] = biological target: T1, Cannabinoid receptor 1 (Homo sapiens, UniProt P21554); assay: Displacement of [3H]CP-55940 from human recombinant CB1 receptor
T1 sequence (P21554 whole entry): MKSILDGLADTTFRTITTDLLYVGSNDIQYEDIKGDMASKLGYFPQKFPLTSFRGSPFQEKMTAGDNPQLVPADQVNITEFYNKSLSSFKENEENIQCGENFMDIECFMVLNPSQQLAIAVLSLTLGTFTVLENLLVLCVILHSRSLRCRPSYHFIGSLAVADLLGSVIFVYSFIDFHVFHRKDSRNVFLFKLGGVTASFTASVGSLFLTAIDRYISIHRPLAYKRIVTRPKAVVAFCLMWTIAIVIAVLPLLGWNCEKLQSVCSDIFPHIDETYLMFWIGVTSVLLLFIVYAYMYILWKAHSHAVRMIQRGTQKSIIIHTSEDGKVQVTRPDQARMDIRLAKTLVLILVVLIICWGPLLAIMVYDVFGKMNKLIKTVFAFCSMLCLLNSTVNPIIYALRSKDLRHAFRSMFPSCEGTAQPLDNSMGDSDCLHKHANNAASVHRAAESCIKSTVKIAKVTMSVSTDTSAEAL

[3] = biological target: T2, Cannabinoid receptor 2 (Homo sapiens, UniProt P34972); assay: Displacement of [3H]CP-55940 from human recombinant CB2 receptor
T2 sequence (P34972 whole entry): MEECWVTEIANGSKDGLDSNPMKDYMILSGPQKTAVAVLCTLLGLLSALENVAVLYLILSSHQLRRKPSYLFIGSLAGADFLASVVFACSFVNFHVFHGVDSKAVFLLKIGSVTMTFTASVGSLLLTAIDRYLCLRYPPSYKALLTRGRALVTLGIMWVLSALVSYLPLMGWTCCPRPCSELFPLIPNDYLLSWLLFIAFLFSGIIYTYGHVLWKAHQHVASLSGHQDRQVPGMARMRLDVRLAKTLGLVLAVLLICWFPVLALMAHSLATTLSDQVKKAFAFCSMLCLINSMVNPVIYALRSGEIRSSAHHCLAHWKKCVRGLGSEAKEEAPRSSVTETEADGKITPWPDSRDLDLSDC
Method in brief: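 Membranes from cells recombinantly overexpressing CB2 (Bmax 4.7 pmol/mg protein), 3.8 µg, in binding buffer (50 mM Tris-HCl, 2.5 mM EGTA, 5 mM MgCl2, 0.5 mg/mL fatty-acid-free BSA, pH 7.4) with 0.11 nM radioligand. Compounds were tested at varying concentrations, with nonspecific binding defined by 10 µM reference ligand. Incubation was 90 min at 30 °C, followed by PEI-soaked GF/C filtration and scintillation counting. Data were normalized and Hill-linearized to give IC50 and Ki (three experiments, triplicate).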

[4] = biological target: T1, Cannabinoid receptor 1; assay: Binding affinity to CB1 receptor
[5] = biological target: T2, Cannabinoid receptor 2; assay: Binding affinity to CB2 receptor
[6] = Selectivity ratio of Ki for CB1 receptor to Ki for CB2 receptor
[7] = biological target: T2, Cannabinoid receptor 2; assay: Agonist activity at human CB2 receptor expressed in CHO-K1 cells assessed as forskolin-stimulated cAMP release; format: functional, cell-based; conditions: filed as partial agonist
Method in brief: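 CHO-K1 cells expressing hCB2, plated at 3×10^5 cells/mL overnight, were preincubated 10 min in supplement-free RPMI 1640 with 500 µM IBMX. Test compounds were added at several concentrations for 30 min at 37 °C, then 20 µM forskolin for a further 30 min at 37 °C. Intracellular cAMP was read by EFC chemiluminescence, with a high-affinity CB ligand as positive control.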

Structure (SMILES) | Ratio Ki [1] | pKi [2] | pKi [3] | further results
CCCn1cc(C(=O)c2ccc(C)c3ccccc23)c2ccccc21 | 173 | 5.98 |  | 
COc1ccc(OC)c(N(CC(=O)NCc2ccncc2)S(=O)(=O)c2ccc(C)cc2)c1 | > 37 | < 7.30 | 8.87 | 
CCS(=O)(=O)n1c2c(c3cc(C(=O)N4CCC(OC)CC4)ccc31)CN(C1CCCC1)C2 | 77 |  |  | 
COc1ccc2c(c1)c(CC(=O)N1CCOCC1)c(C)n2C(=O)c1cccc(Cl)c1Cl | 146 |  |  | 
CN1CCCC[C@@H]1Cn1cc(C(=O)c2cc([N+](=O)[O-])ccc2I)c2ccccc21 |  |  |  | pKi [4]: 5.30; pKi [5]: 7.82; Ratio Ki [6]: 331
CCCCCCC(C)(C)c1cc(OC)c([C@H]2C=C(CO)[C@@H]3C[C@H]2C3(C)C)c(OC)c1 |  |  |  | pKi [4]: 5.00
CCCCSc1nc2c(c(=O)n1CCc1ccccc1)C1(CCCC1)Cc1ccccc1-2 | > 2 | < 7.30 | > 7.60 | 
COc1ccc2c(c1)c(CCN1CCOCC1)c(C)n2C(=O)c1cccc(Cl)c1Cl |  |  |  | Ratio Ki [6]: 160
CCCN1Cc2c(n(S(=O)(=O)CC)c3ccc(C(=O)N4CCC(C)CC4)cc23)C1 | 54 |  |  | 
CCCCCC(C)(C)c1cc(OC)c2c(c1)OC(C)(C)[C@@H]1CCC(C)=C[C@@H]21 | 174 |  |  | 
CCOc1ccc(N(CC(=O)N[C@@H](C)CC)S(=O)(=O)c2ccc(Br)cc2)cc1 | > 2 | < 7.30 | > 7.60 | 
CCCCCCc1cc(O)c2c(c1)OC(C)(C)C1=C2CCN(C)C1 | > 27 | < 7.30 | 8.75 | Activity [7]: Partial agonist
CCCCCCC(C)(C)c1cc(OC)c([C@@]2(O)CCC[C@@H](C)C2)c(OC)c1 | 220 | 5.30 | 7.64 | 
CC(=O)n1c2c(c3cc(C(=O)N4CCC(C)CC4)ccc31)CN(C1CCCC1)C2 | 26 |  |  | 
CCCCCCC(C)(C)c1cc(O)c2c(c1)oc(=O)c1ccc(O)cc12 | 488 | 6.40 | 9.09 | 
Cc1cccc(-c2nnc(SCC(=O)NC3CCCCC3)n2Cc2ccccc2)c1 | > 2 | < 7.30 | > 7.60 | 
CC1CCN(C(=O)c2ccc3c(c2)c2c(n3S(C)(=O)=O)CN(C3CCCC3)C2)CC1 | 35 |  |  | 
CCc1ccccc1NC(=O)CSc1nnc(-c2ccccc2OC)n1-c1ccccc1 | > 23 | < 7.30 | 8.68 | 
COc1ccc2c(c1)c(CN1CCOCC1)c(C)n2C(=O)c1cccc(Cl)c1Cl | 153 |  |  | 
CCCCCn1cc(C(=O)c2cc3ccccc3cc2OC)c2ccccc21 |  |  |  | pKi [4]: 6.42; pKi [5]: 8.14; Ratio Ki [6]: 53
CCCn1c(C)c(C(=O)c2cccc3cc(OC)ccc23)c2ccccc21 | > 333 | < 5.00 |  | 
CCCCCn1c(C)c(C(=O)c2c(OC)ccc3ccccc23)c2ccccc21 | 34 | 5.86 |  | 
CCCCCN(CCCCC)C(=O)c1ccccc1C(=O)Nc1ccc(Br)cc1 | > 2 | < 7.30 | > 7.60 | 
O=C(NCC1CCOCC1)c1cnc(Nc2ccc(Cl)cc2Cl)nc1C(F)(F)F [GW842166X] | > 600 |  |  | pEC50 [2]: < 4.52
CCCC(C)(C)c1ccc2c(c1)OC(C)(C)[C@@H]1CC=C(C)C[C@@H]21 | 35 | 9.10 | 10.64 | pKi [4]: 6.17; pKi [5]: 8.47; Ratio Ki [6]: 199
CCCCCCC(C)(C)c1cc(OC)c(C2(O)CCOCC2)c(OC)c1 | > 29 | < 5.00 | 6.47 | 
